The source made the active and inactive calls. No cut-off for these calls is given here.
Experiments:
[1] = test system: Mus musculus; experiment: Analgesic activity in sc dosed mouse by Nilsen assay; assay type: functional
[2] = test system: Mus musculus; experiment: Analgesic activity in sc dosed mouse by Eddy hot-plate assay; assay type: functional
[3] = test system: Mus musculus; experiment: Analgesic activity mouse at 20 to 40 mg/kg, sc by Eddy hot-plate assay; assay type: functional, organism-based
In short: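 Mouse analgesia by the Eddy hot-plate assay with subcutaneous injection. The ED50 is expressed with 95% SE limits.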

[4] = test system: Rhesus monkey; experiment: Physical dependence capacity in monkey assessed as precipitation of morphine-induced abstinence at 10 mg/kg; assay type: ADME, organism-based, Macaca mulatta; set-up: dose 10 mg/kg; details: in vivo
[5] = test system: Rhesus monkey; experiment: Toxicity in monkey assessed as muscle rigidity at 10 mg/kg for 1 to 2 hrs; assay type: organism-based, Macaca mulatta, Muscle tissue; set-up: dose 10 mg/kg; details: in vivo
[6] = test system: Rhesus monkey; experiment: Toxicity in monkey assessed as tremors at 10 mg/kg for 1 to 2 hrs; assay type: organism-based, Macaca mulatta; set-up: dose 10 mg/kg; details: in vivo
[7] = test system: Rhesus monkey; experiment: Physical dependence capacity in monkey assessed as single dose suppression of morphine withdrawal syndrome at 0.5 to 16 mg/kg; assay type: ADME, organism-based, Macaca mulatta; set-up: dose 0.5-16 mg/kg; details: in vivo
[8] = test system: Rhesus monkey; experiment: Toxicity in monkey at 0.5 to 16 mg/kg; assay type: organism-based, Macaca mulatta; set-up: dose 0.5-16 mg/kg; details: in vivo
[9] = test system: Mus musculus; experiment: Toxicity in mouse at 20 to 40 mg/kg, sc; assay type: organism-based; set-up: dose 20-40 mg/kg, route subcutaneous; details: in vivo
[10] = test system: Rhesus monkey; experiment: Physical dependence capacity in monkey assessed as precipitation of morphine withdrawal syndrome at 5 to 10 mg/kg; assay type: ADME, organism-based, Macaca mulatta; set-up: dose 5-10 mg/kg; details: in vivo
[11] = test system: Rhesus monkey; experiment: Toxicity in monkey assessed as pupil dilation at 10 mg/kg for 1 to 2 hrs; assay type: organism-based, Macaca mulatta; set-up: dose 10 mg/kg; details: in vivo
[12] = test system: Rhesus monkey; experiment: Toxicity in monkey assessed as piloerection at 10 mg/kg for 1 to 2 hrs; assay type: organism-based, Macaca mulatta; set-up: dose 10 mg/kg; details: in vivo
[13] = test system: Rhesus monkey; experiment: Toxicity in monkey assessed as increase spontaneous movement at 10 mg/kg for 1 to 2 hrs; assay type: organism-based, Macaca mulatta; set-up: dose 10 mg/kg; details: in vivo
[14] = test system: Rhesus monkey; experiment: Physical dependence capacity in monkey assessed as precipitation of morphine-induced abstinence at 0.5 to 16 mg/kg; assay type: ADME, organism-based, Macaca mulatta; set-up: dose 0.5-16 mg/kg; details: in vivo
[15] = test system: Rhesus monkey; experiment: Physical dependence capacity in monkey assessed as single dose suppression of morphine withdrawal syndrome at 5 to 10 mg/kg; assay type: ADME, organism-based, Macaca mulatta; set-up: dose 5-10 mg/kg; details: in vivo
[16] = test system: Rhesus monkey; experiment: Toxicity in monkey assessed as restlessness at 10 mg/kg for 1 to 2 hrs; assay type: organism-based, Macaca mulatta; set-up: dose 10 mg/kg; details: in vivo
[17] = test system: Rhesus monkey; experiment: Toxicity in monkey assessed as irritable behavior at 10 mg/kg for 1 to 2 hrs; assay type: organism-based, Macaca mulatta; set-up: dose 10 mg/kg; details: in vivo
[18] = test system: Rhesus monkey; experiment: Toxicity in monkey assessed as apprehensive behavior at 10 mg/kg for 1 to 2 hrs; assay type: organism-based, Macaca mulatta; set-up: dose 10 mg/kg; details: in vivo
[19] = test system: Rhesus monkey; experiment: Toxicity in monkey assessed as depression at 1 to 16 mg/kg for 24 hrs; assay type: organism-based, Macaca mulatta; set-up: dose 1-16 mg/kg; details: in vivo
[20] = test system: Rhesus monkey; experiment: Physical dependence capacity in monkey assessed as single dose suppression of morphine withdrawal syndrome at 1 to 16 mg/kg; assay type: ADME, organism-based, Macaca mulatta; set-up: dose 1-16 mg/kg; details: in vivo
[21] = test system: Mus musculus; experiment: Analgesic activity in po dosed mouse by Nilsen assay; assay type: functional
In short: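 Mouse analgesia by the Nilsen test with oral dosing. The ED50 is reported in mg/kg with confidence limits in parentheses.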

[22] = test system: Rhesus monkey; experiment: Toxicity in monkey assessed as head tremor at 10 mg/kg; assay type: organism-based, Macaca mulatta; set-up: dose 10 mg/kg; details: in vivo
[23] = test system: Rhesus monkey; experiment: Toxicity in monkey assessed as gazing behavior at 10 mg/kg; assay type: organism-based, Macaca mulatta; set-up: dose 10 mg/kg; details: in vivo
[24] = test system: Rhesus monkey; experiment: Toxicity in monkey assessed as severe retching at 1 to 4 mg/kg for 24 hrs; assay type: organism-based, Macaca mulatta; set-up: dose 1-4 mg/kg; details: in vivo
[25] = test system: Rhesus monkey; experiment: Physical dependence capacity in monkey assessed as single dose suppression of morphine withdrawal syndrome at 2.5 to 10 mg/kg; assay type: ADME, organism-based, Macaca mulatta; set-up: dose 2.5-10 mg/kg; details: in vivo
[26] = test system: Rhesus monkey; experiment: Toxicity in monkey assessed as vomiting at 1 to 4 mg/kg for 24 hrs; assay type: organism-based, Macaca mulatta; set-up: dose 1-4 mg/kg; details: in vivo
[27] = test system: Mus musculus; experiment: Toxicity in mouse at 50 mg/kg, sc; assay type: organism-based; set-up: dose 50 mg/kg, route subcutaneous; details: in vivo
[28] = test system: Rhesus monkey; experiment: Toxicity in monkey assessed as myoclonic jerks at 6 mg/kg, sc; assay type: organism-based, Macaca mulatta; set-up: dose 6 mg/kg, route subcutaneous; details: in vivo
[29] = test system: Rhesus monkey; experiment: Physical dependence capacity in monkey assessed as precipitation of morphine withdrawal syndrome at 0.5 to 16 mg/kg; assay type: ADME, organism-based, Macaca mulatta; set-up: dose 0.5-16 mg/kg; details: in vivo
[30] = test system: Mus musculus; experiment: Toxicity in mouse at 16 mg/kg, sc; assay type: organism-based; set-up: dose 16 mg/kg, route subcutaneous; details: in vivo
[31] = test system: Rhesus monkey; experiment: Toxicity in monkey at 16 mg/kg; assay type: organism-based, Macaca mulatta; set-up: dose 16 mg/kg; details: in vivo
[32] = Mus musculus, sc, read-out: ED50

CN1CC[C@]23c4c5ccc(O)c4O[C@H]2[C@@H](O)C=C[C@H]3[C@H]1C5.Cl [MORPHINE HYDROCHLORIDE]
ED50 [1, 32]: 0.8 mg/kg | ED50 [2, 32]: 1.2 mg/kg

CCC[C@H]1[C@H]2Cc3ccc(O)cc3[C@]1(C)CCN2C [listing 1 of 2 here]
Activity [3]: inactive

CCC[C@H]1[C@H]2Cc3ccc(O)cc3[C@]1(C)CCN2C.O=C(O)C(O)c1ccccc1
Activity [4]: Non-toxic | Activity [5]: Toxic | Activity [6]: Toxic | Activity [7]: Non-toxic | Activity [8]: Non-toxic | ED50 [1, 32]: 1.2 mg/kg | Activity [9]: Toxic | Activity [10]: Non-toxic | ED50 [2, 32]: 1.1 mg/kg | Activity [11]: Toxic | Activity [12]: Toxic | Activity [13]: Toxic | Activity [14]: Non-toxic | Activity [15]: Non-toxic | Activity [16]: Toxic | Activity [17]: Toxic | Activity [18]: Toxic

CCC[C@@H]1[C@H]2Cc3ccc(O)cc3[C@]1(C)CCN2C.Cl
Activity [19]: Toxic | ED50 [1]: 0.35 mg/kg | ED50 [2]: 0.3 mg/kg | Activity [20]: Toxic | ED50 [21]: 7.26 mg/kg | Activity [22]: Toxic | Activity [23]: Toxic | Activity [24]: Toxic | Activity [25]: Non-toxic | Activity [26]: Toxic | Activity [27]: Toxic

CCC[C@H]1[C@H]2Cc3ccc(O)cc3[C@]1(C)CCN2C [listing 2 of 2 here]
ED50 [1, 32]: 1.8 mg/kg | ED50 [2, 32]: 1.61 mg/kg | Activity [28]: Toxic

COc1ccc2c3c1O[C@H]1C(=O)CC[C@@]4(O)[C@@H](C2)N(C)CC[C@]314 [OXYCODONE]
ED50 [21]: 1.3 mg/kg

COc1ccc2c3c1O[C@H]1[C@@H](O)C=C[C@H]4[C@@H](C2)N(C)CC[C@@]341 [CODEINE]
ED50 [21]: 21.4 mg/kg

CCC[C@@H]1[C@H]2Cc3ccc(O)cc3[C@]1(C)CCN2C.Cl (racemic)
Activity [29]: Non-toxic | ED50 [1, 32]: 0.35 mg/kg | ED50 [2]: 0.64 mg/kg | Activity [30]: Non-toxic | Activity [31]: Non-toxic

C=CCN1CC[C@]23c4c5ccc(O)c4O[C@H]2[C@@H](O)C=C[C@H]3[C@H]1C5.Cl [NALORPHINE HYDROCHLORIDE]
ED50 [1, 32]: 4.8 mg/kg | ED50 [2, 32]: 36.4 mg/kg

From ChEMBL document CHEMBL3272274, “Optical resolution of (+/-)-2,5-dimethyl-2'-hydroxy-9alpha- and -9beta-propyl-6,7-benzomorphans and their pharmacological properties” (J Med Chem, 1976)
